# Experimental data published in article PMC4084507 (Chembiochem : a European journal of chemical biology, 2014).
# Like-named read-outs stand apart in the source and are kept apart here.
# Experiments:
# AtsB = AtsB (Mycobacterium tuberculosis, UniProt O65931); settings: 10 µM probe, 7-8 min; native gel-resolved lysate
# Helix pomatia sulfatase [1] = assay: fluorogenic hydrolysis assay; assay type: biochemical; settings: read-out: Helix pomatia ^[b]; potassium acetate buffer pH 5.0, 37 °C
# Method in brief: (§1)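 Commercial Helix pomatia sulfatase was incubated with the fluorogenic sulfate substrate in potassium acetate buffer (pH 5.0) at 37 °C. Formation of the released fluorophore was monitored over time. Substrate-only reactions without enzyme served as the background control. KM and Vmax (pmoles/sec) were derived from the kinetics, and Vmax/KM was calculated from them.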
# Helix pomatia sulfatase [2] = assay: fluorogenic hydrolysis assay; assay type: biochemical; settings: read-out: Helix pomatia ^[b]; potassium acetate buffer pH 5.0, 37 °C; remark: listed apart in the source
# Method in brief: as §1
Structure (SMILES),in-gel fluorescence after native gel of lysate (AtsB),Km (Helix pomatia sulfatase [1]) [µM],Km (Helix pomatia sulfatase [2]) [µM]
CC1(C)C2=C(Cl)C(=O)C(Cl)=CC2=Nc2ccc(OS(=O)(=O)O)cc21 [DDAO-sulfate],"AtsB can hydrolyze both RS and DDAO-sulfate, but not MFS",,
O=c1ccc2nc3ccc(OS(=O)(=O)O)cc3oc-2c1 [RS],"AtsB can hydrolyze both RS and DDAO-sulfate, but not MFS",17.5 ± 0.9,
COc1ccc2c(c1)Oc1cc(OS(=O)(=O)O)ccc1C21OC(=O)c2ccccc21 (stereo not shown) [MFS],,,24.8 ± 2.2
